{"source": "ChEMBL document CHEMBL4706774", "about": "“Creation of Fluorescent RXR Antagonists Based on CBTF-EE and Application to a Fluorescence Polarization Binding Assay” (ACS Med Chem Lett, 2021)", "key": {"[1]": {"target": "T1, Retinoic acid receptor RXR-alpha (Homo sapiens) (UniProt P19793)", "T1 sequence (whole entry)": "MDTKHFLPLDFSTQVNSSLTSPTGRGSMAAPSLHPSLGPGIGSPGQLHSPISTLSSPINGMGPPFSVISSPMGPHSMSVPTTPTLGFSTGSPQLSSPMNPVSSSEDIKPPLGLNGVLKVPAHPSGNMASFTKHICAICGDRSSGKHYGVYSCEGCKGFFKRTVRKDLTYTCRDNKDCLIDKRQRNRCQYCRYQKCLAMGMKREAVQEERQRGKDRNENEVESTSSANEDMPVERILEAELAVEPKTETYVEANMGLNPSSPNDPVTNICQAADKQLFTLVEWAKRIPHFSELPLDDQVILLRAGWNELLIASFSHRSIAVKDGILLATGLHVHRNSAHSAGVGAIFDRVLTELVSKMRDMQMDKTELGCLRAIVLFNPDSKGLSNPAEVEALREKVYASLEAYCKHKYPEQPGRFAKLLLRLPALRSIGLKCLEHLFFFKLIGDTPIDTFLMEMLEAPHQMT", "experiment": "Antagonist activity against human RXRalpha expressed in COS1 cells incubated for 18 hrs by SEAP reporter gene assay", "type": "cell-based", "conditions": "COS-1, filed as antagonist"}, "[2]": {"experiment": "Fluorescence property of compound in MeOH assessed as molar extinction coefficient by UV-visible spectrophotometric method", "type": "physicochemical"}, "[3]": {"experiment": "Fluorescence property of compound in EtOH assessed as molar extinction coefficient by UV-visible spectrophotometric method", "type": "physicochemical"}, "[4]": {"experiment": "Fluorescence property of compound in MeOH assessed as excitation wavelength by UV-visible spectrophotometric method", "type": "physicochemical", "procedure,_shortened": "(§1)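 Fluorescence excitation and emission spectra recorded on the compound at 1 μM in MeOH solution. Maxima of excitation and emission taken from these spectra.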"}, "[5]": {"experiment": "Fluorescence property of compound in EtOH assessed as excitation wavelength by UV-visible spectrophotometric method", "type": "physicochemical"}, "[6]": {"experiment": "Fluorescence property of compound in MeOH assessed as emission wavelength by UV-visible spectrophotometric method", "type": "physicochemical", "procedure,_shortened": "as §1"}, "[7]": {"experiment": "Fluorescence property of compound in EtOH assessed as emission wavelength by UV-visible spectrophotometric method", "type": "physicochemical"}, "[8]": {"experiment": "Fluorescence property of compound in MeOH assessed as quantum yield by UV-visible spectrophotometric method", "type": "physicochemical"}, "[9]": {"experiment": "Fluorescence property of compound in EtOH assessed as quantum yield by UV-visible spectrophotometric method", "type": "physicochemical"}, "[10]": {"target": "T2, Retinoic acid receptor RXR-alpha (Homo sapiens, UniProt P19793)", "T2 sequence (P19793 whole entry)": "T1 sequence (whole entry)", "experiment": "Binding affinity to human RXRalpha-LBD (224 to 462 residues) expressed in Escherichia coli BL21(DE3) incubated for 2 hrs by fluorescence assay"}, "[11]": {"target": "T2, Retinoic acid receptor RXR-alpha", "experiment": "Binding affinity to human RXRalpha-LBD (224 to 462 residues) expressed in Escherichia coli BL21(DE3) incubated for 1 hr by fluorescence polarization assay"}}, "note": "Calls of active or inactive are those of the source. The calls are words filed in the database; no cut-off is given here.", "data": [{"smiles": "CC1=CC(C)=[N+]2C1=C(c1ccc(C(=O)NCCOCCOc3cc4c(cc3-n3c(C(F)(F)F)nc5cc(C(=O)O)ccc53)C(C)(C)CCC4(C)C)cc1)c1c(C)cc(C)n1[B-]2(F)F", "values": [{"measurement": "Activity", "setting": "[1]", "value": "Active"}, {"measurement": "Activity", "setting": "[2]", "value": "2.8 10^4L/mol"}, {"measurement": "Activity", "setting": "[3]", "value": "2.8 10^4L/mol"}, {"measurement": "Activity", "setting": "[4]", "value": 499, "unit": "nm"}, {"measurement": "Activity", "setting": "[5]", "value": 499, "unit": "nm"}, {"measurement": "Activity", "setting": "[6]", "value": 508, "unit": "nm"}, {"measurement": "Activity", "setting": "[7]", "value": 509, "unit": "nm"}, {"measurement": "Activity", "setting": "[8]", "value": 0.349}, {"measurement": "Activity", "setting": "[9]", "value": 0.471}, {"measurement": "Kd", "setting": "[10]", "value": 761, "unit": "nM"}, {"measurement": "Kd", "setting": "[11]", "value": 375, "unit": "nM"}]}, {"smiles": "CC1(C)CCC(C)(C)c2cc(-n3c(C(F)(F)F)nc4cc(C(=O)O)ccc43)c(OCCOCCNc3ccc([N+](=O)[O-])c4nonc34)cc21", "values": [{"measurement": "Activity", "setting": "[1]", "value": "Active"}, {"measurement": "Activity", "setting": "[2]", "value": "6.7 10^3L/mol"}, {"measurement": "Activity", "setting": "[3]", "value": "8.4 10^3L/mol"}, {"measurement": "Activity", "setting": "[4]", "value": 464, "unit": "nm"}, {"measurement": "Activity", "setting": "[5]", "value": 461, "unit": "nm"}, {"measurement": "Activity", "setting": "[6]", "value": 530, "unit": "nm"}, {"measurement": "Activity", "setting": "[7]", "value": 527, "unit": "nm"}, {"measurement": "Activity", "setting": "[8]", "value": 0.224}, {"measurement": "Activity", "setting": "[9]", "value": 0.237}, {"measurement": "Kd", "setting": "[10]", "value": 629, "unit": "nM"}]}]}
